Data taken from publication PMC12059366 (Biomolecules & Therapeutics, 2025).

Assays:
complementary DNAs = experiment: Melting temperature; type: binding; details: 2 μM PNA-DNA duplex, 10 mM sodium phosphate pH 7.0, 0.1 M NaCl; absorbance at 260 nm, 25°C to 90°C at 1.0°C per minute
IDO1 pre-mRNA = experiment: IDO1 gene expression by q-RT-PCR in human keratinocytes; type: cell-based; details: non-cytotoxic concentrations (Fig. 2B, 2C), n=3
IL-8 = IL-8 level by ELISA in supernatants of IFNγ-treated human keratinocytes; type: cell-based; details: concentration-dependent, n=3
IL-6 = IL-6 level by ELISA in supernatants of IFNγ-treated human keratinocytes; type: cell-based; details: concentration-dependent, n=3
IDO1 = IDO1 gene expression by q-RT-PCR in IFNγ-treated human keratinocytes; type: cell-based; details: compound 24 h before IFNγ, n=3
How it was run: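 Primary neonatal foreskin human keratinocytes in supplemented KBM Gold medium were pretreated with test PNA for 24 h, then given recombinant human IFNγ in KBM Gold basal medium. The control was scrambled PNA at 0.1 μM. RNA was extracted with TRIzol and RNeasy, then reverse-transcribed. IDO1 was measured by TaqMan q-RT-PCR against RPL13A using the Pfaffl method. Results are mean ± SD, n=3, t-test.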

PGE2 = PGE2 level by ELISA in supernatants of IFNγ-treated human keratinocytes; type: cell-based; details: concentration-dependent, n=3

Row | Substance | Tm (binding affinity to complementary DNA) (complementary DNAs) [°C] | IDO1 gene expression, concentration-dependent analysis (IDO1 pre-mRNA) | IL-8 level in cell culture supernatant (IL-8) | IL-6 level in cell culture supernatant (IL-6) | IDO1 expression (IDO1) | PGE2 level in cell culture supernatant (PGE2)
1 | CG*^2TA*C*TTTGA*TTG*^2 [Compound 4] | 72.07 |  |  |  |  | 
2 | Compound 2: modified PNA oligomer with cationic lipid-bearing nucleobases targeting IDO1 pre-mRNA (CTCCAAACCTTACG; PNA; cationic lipid-bearing nucleobases) | 82.07 | significant inhibitory effect | effectively reduced | effectively reduced | significantly inhibits IDO1 expression | effectively reduced
